SMILES strings stand for the structures. Active and inactive are the calls of the source. The calls are words filed in the database; no cut-off is given here.

The subject of assay [1] is MONO-MAC-6. Kind of assay: Upregulation of PTGS2 mRNA expression level in human MONO-MAC-6 cells at 5 uM incubated for 30 mins measured after 2 hrs by oligonucleotide array hybridization assay relative to control. The class given is functional.
In assay [2] the test system is MONO-MAC-6. Kind of assay: Upregulation of CXCL3 mRNA expression level in human MONO-MAC-6 cells at 5 uM incubated for 30 mins measured after 1 hr by oligonucleotide array hybridization assay relative to control. It is filed as functional.
The target in assay [3] is T1, Sphingomyelin phosphodiesterase (Homo sapiens) (UniProt P17405).
T1 sequence (whole entry): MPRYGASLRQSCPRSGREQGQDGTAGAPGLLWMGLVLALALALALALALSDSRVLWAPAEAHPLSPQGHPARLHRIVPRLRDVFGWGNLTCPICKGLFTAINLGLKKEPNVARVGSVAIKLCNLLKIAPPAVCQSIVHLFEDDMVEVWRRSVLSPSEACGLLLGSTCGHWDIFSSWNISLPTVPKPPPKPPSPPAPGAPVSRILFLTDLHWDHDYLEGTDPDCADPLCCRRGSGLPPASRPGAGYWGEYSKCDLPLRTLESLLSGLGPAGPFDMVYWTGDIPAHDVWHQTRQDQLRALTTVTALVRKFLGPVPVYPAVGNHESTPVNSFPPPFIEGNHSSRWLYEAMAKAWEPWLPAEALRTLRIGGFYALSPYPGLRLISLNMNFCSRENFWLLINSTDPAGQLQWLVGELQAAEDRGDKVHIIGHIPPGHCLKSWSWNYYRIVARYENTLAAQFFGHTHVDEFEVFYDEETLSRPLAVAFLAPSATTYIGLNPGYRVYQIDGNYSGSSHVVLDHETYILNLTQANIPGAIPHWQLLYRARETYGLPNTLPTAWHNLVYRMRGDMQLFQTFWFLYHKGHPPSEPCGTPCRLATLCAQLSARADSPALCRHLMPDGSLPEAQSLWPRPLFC
Kind of assay: Inhibition of mmLDL-stimulated acid sphingomyelinase in human PBMC lysates up to 10 uM preincubated for 30 mins followed by mmLDL stimulation measured after 4 hrs by YO-PRO-1/Hoechst 33342 staining based assay.

Assay [4] relates to MONO-MAC-6. Kind of assay: Upregulation of PTX3 mRNA expression level in LPS-stimulated human MONO-MAC-6 cells at 5 uM preincubated for 30 mins followed by LPS stimulation measured after 2 hrs by oligonucleotide array hybridization assay (reference value: 1.56). The class given is functional.
Assay [5] concerns MONO-MAC-6. Briefly: Downregulation of CCL20 mRNA expression level in human MONO-MAC-6 cells at 5 uM incubated for 30 mins measured after 4 hrs by oligonucleotide array hybridization assay relative to control. It is filed as functional. The gist of the method: (§1)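 Total RNA was isolated, transcribed and labeled with DY-647 dye, then co-hybridized with DY-548-labeled cDNA from untreated cells on an inflammation oligonucleotide chip (780 gene probes). Differential expression >1.5 was taken as significant.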

Assay [6] deals with MONO-MAC-6. Briefly: Upregulation of IL23A mRNA expression level in human MONO-MAC-6 cells at 5 uM incubated for 30 mins measured after 4 hrs by qRT-PCR method relative to control. The class given is functional. Background: Quantitative PCR measures a nucleic acid by following its amplification.
For assay [7], the system named is MONO-MAC-6. Kind of assay: Downregulation of CXCL3 mRNA expression level in LPS-stimulated human MONO-MAC-6 cells at 5 uM preincubated for 30 mins followed by LPS stimulation measured after 1 hr by oligonucleotide array hybridization assay (reference value: 1.18). It is filed as functional. The gist of the method:
as §1

Assay [8] concerns MONO-MAC-6. Briefly: Upregulation of IL23A mRNA expression level in LPS-stimulated human MONO-MAC-6 cells at 5 uM preincubated for 30 mins followed by LPS stimulation measured after 4 hrs by qRT-PCR method (reference value: 10.78). The class given is functional.
Assay [9] relates to MONO-MAC-6. Kind of assay: Downregulation of ICAM1 mRNA expression level in LPS-stimulated human MONO-MAC-6 cells at 5 uM preincubated for 30 mins followed by LPS stimulation measured after 2 hrs by oligonucleotide array hybridization assay (reference value: 1.94). The class given is functional. The gist of the method: as §1
Assay [10] relates to MONO-MAC-6. Kind of assay: Downregulation of CXCL10 mRNA expression level in human MONO-MAC-6 cells at 5 uM incubated for 30 mins measured after 6 hrs by oligonucleotide array hybridization assay relative to control. The class given is functional. The gist of the method: as §1
The subject of assay [11] is MONO-MAC-6. Briefly: Upregulation of FCGR2B mRNA expression level in LPS-stimulated human MONO-MAC-6 cells preincubated for 30 mins followed by LPS stimulation measured after 4 hrs by qRT-PCR analysis relative to control. The class given is functional.
In assay [12] the test system is MONO-MAC-6. Briefly: Upregulation of ICAM1 mRNA expression level in human MONO-MAC-6 cells at 5 uM incubated for 30 mins measured after 1 hr by oligonucleotide array hybridization assay relative to control. The class given is functional.
Assay [13] relates to MONO-MAC-6. Kind of assay: Upregulation of CCL4 mRNA expression level in human MONO-MAC-6 cells at 5 uM incubated for 30 mins measured after 1 hr by oligonucleotide array hybridization assay relative to control. It is filed as functional.
Assay [14] has as its system MONO-MAC-6. Briefly: Downregulation of ICAM1 mRNA expression level in human MONO-MAC-6 cells at 5 uM incubated for 30 mins measured after 4 hrs by oligonucleotide array hybridization assay relative to control. The class given is functional. The gist of the method: as §1
Assay [15] deals with T2, Acid ceramidase (Homo sapiens) (UniProt Q13510).
T2 sequence (whole entry): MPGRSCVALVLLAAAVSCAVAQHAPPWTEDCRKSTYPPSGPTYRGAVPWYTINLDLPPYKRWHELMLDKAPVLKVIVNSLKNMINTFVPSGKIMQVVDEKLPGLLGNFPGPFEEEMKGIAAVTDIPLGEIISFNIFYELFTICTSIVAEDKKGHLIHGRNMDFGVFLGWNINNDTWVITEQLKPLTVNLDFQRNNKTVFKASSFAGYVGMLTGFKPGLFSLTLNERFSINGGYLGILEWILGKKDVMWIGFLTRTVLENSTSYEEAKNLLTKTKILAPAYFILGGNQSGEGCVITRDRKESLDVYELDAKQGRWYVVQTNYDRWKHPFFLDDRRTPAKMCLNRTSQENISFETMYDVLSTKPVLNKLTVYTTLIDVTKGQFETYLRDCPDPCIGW
Briefly: Inhibition of acid ceramidase in human PBMC assessed as ratio of C24:1-ceramide/lipid phosphate level at 10 uM incubated for 30 mins measured after 4 hrs by HPLC method. It is filed as cell-based. In a few lines: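 Human macrophages from primary culture were preincubated 30 min with 10 µM compound. They were then stimulated 4 h with mmLDL (54 µg/mL), TNFalpha (3 ng/mL) or exogenous C6-ceramide (10 µM), or left unstimulated. Individual ceramide species (C16 and C24:1) were quantified in the cell lipid extracts.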

The subject of assay [16] is MONO-MAC-6. Briefly: Downregulation of PTX3 mRNA expression level in human MONO-MAC-6 cells at 5 uM incubated for 30 mins measured after 1 hr by oligonucleotide array hybridization assay relative to control. The class given is functional. In a few lines:
as §1

Assay [17] deals with MONO-MAC-6. Kind of assay: Downregulation of CCL4 mRNA expression level in human MONO-MAC-6 cells at 5 uM incubated for 30 mins measured after 4 hrs by oligonucleotide array hybridization assay relative to control. It is filed as functional. In a few lines: as §1
For assay [18], the system named is MONO-MAC-6. Kind of assay: Upregulation of CXCL3 mRNA expression level in LPS-stimulated human MONO-MAC-6 cells at 5 uM preincubated for 30 mins followed by LPS stimulation measured after 4 hrs by oligonucleotide array hybridization assay (reference value: 13.52). It is filed as functional.
For assay [19], the system named is MONO-MAC-6. Briefly: Downregulation of IL-6 mRNA expression level in human MONO-MAC-6 cells at 5 uM incubated for 30 mins measured after 4 hrs by qRT-PCR method relative to control. It is filed as functional.

Regarding `COc1ccc(CCN(C)CCCn2c3ccccc3c3ccccc32)cc1`, the “fold change (FC)” value turned out to be 2.08 in the assay with MONO-MAC-6 [1]; 1.46 in the assay with MONO-MAC-6 [2]; 1.2 with MONO-MAC-6 [4]; 1.4 with MONO-MAC-6 [5]; 1.39 in the assay on MONO-MAC-6 [6]; 1.24 with MONO-MAC-6 [7]. The “fold change (FC)” value in the assay with MONO-MAC-6 [8] is reported as 1.71; in the assay with MONO-MAC-6 [9], 1.14; with MONO-MAC-6 [10] it was 6.7; in the assay with MONO-MAC-6 [11] it was 2.93; with MONO-MAC-6 [12], 1.1; in the assay on MONO-MAC-6 [13], 1.22. Moreover, the “fold change (FC)” value with MONO-MAC-6 [14] is 1.57; in the assay with MONO-MAC-6 [16], 1.48; in the assay on MONO-MAC-6 [17], 1.55; in the assay with MONO-MAC-6 [18] it was 8.83; with MONO-MAC-6 [19], 2.25. In addition, the inhibition result in [3] was “inactive”. Moreover, the Ratio in [15] came to 8.71.

Values taken from ChEMBL document CHEMBL4152184, “NB 06: From a simple lysosomotropic aSMase inhibitor to tools for elucidating the role of lysosomes in signaling apoptosis and LPS-induced inflammation” (Eur J Med Chem, 2018).
